Consider one compound from article PMC6146057 (ACS chemical neuroscience, 2018).

The target of one data set is cytochrome P450 2D6 (Homo sapiens, UniProt P10635). Kind of data set: CYP450 inhibition in human liver microsomes, 2D6. Type of data set: in vitro ADME.
The nature of data set [1]: Plasma protein binding by equilibrium dialysis, cyno. Format: in vitro ADME. The conditions noted are these: cynomolgus monkey, pH 7.4. The method, boiled down: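 Plasma spiked with test article was dialysed against 25 mM phosphate buffer, pH 7.4, by equilibrium dialysis for 4 h at 37 °C with shaking. Aliquots from each chamber were matrix-matched, extracted with ice-cold acetonitrile, centrifuged and quantified by LC/MS/MS.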
(In equilibrium dialysis only unbound substance equilibrates across the membrane.)

The target in a further data set is cytochrome P450 3A4 (Homo sapiens, UniProt P08684). Kind of data set: CYP450 inhibition in human liver microsomes, 3A4. Type of data set: in vitro ADME. Background: Microsomes from liver hold many membrane-bound enzymes, among them those of drug oxidation.
Sequence of cytochrome P450 3A4 (P08684 whole entry): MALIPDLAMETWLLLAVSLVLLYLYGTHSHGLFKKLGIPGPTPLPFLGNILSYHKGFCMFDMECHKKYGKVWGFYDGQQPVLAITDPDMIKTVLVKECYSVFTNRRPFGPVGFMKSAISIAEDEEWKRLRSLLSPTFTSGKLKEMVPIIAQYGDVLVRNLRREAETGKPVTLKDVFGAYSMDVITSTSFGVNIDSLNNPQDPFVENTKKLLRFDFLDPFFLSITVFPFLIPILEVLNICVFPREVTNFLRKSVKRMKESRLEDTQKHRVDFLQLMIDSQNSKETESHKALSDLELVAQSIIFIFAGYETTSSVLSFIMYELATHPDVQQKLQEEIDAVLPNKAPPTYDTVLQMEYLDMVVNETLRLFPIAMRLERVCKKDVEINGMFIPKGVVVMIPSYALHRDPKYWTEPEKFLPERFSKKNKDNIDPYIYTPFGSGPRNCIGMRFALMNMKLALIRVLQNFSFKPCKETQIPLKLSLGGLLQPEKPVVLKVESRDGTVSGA
The next data set has as its target T1, mouse M1 (Mus musculus, UniProt P12657).
T1 sequence (P12657 1-460): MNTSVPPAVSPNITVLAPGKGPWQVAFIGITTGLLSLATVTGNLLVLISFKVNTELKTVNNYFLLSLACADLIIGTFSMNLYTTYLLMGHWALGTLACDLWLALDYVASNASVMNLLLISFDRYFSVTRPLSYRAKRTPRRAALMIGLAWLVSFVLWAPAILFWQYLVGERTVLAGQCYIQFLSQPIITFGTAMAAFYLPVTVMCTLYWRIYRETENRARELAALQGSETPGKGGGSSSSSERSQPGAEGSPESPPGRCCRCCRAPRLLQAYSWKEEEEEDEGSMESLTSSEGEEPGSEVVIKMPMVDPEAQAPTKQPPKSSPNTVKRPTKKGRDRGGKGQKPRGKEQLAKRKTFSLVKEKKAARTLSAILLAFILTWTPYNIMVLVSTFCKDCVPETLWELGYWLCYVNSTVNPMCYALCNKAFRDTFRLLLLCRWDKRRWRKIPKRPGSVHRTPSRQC
Put plainly: Calcium mobilization assay, mouse M1 cell line with low expression. Format: cell-based.

The term IC50 denotes the midpoint of a concentration-inhibition curve. A lower IC50 goes with greater potency. A word on the fraction unbound: it is free concentration divided by total concentration. Read a high fraction unbound as weak binding. What is called EC50 is the concentration needed to bring the measured effect to its halfway point.

Sequence of cytochrome P450 2D6 (P10635 whole entry): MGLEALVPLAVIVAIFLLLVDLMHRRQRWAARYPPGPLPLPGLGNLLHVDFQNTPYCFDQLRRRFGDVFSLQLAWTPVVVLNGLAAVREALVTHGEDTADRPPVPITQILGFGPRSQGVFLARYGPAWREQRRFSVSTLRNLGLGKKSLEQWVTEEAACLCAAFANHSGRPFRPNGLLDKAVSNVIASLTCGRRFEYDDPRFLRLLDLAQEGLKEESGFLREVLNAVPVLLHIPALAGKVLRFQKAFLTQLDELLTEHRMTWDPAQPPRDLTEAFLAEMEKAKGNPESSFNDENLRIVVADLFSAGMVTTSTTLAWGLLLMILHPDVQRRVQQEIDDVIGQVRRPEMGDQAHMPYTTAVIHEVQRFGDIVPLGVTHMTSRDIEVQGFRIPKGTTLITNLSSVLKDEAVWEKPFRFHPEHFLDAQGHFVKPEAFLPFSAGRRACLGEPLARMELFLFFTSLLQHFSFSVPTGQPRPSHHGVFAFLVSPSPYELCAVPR

`O=C(N[C@H]1CCCC[C@@H]1O)[C@H]1CN(Cc2ccc(-n3cccn3)cc2)c2ccccc2O1` [VU0486846, (2R)-N-[(1S,2S)-2-Hydroxycyclohexyl]-4-[(4-pyrazol-1-ylphenyl)-methyl]-2,3-dihydro-1,4-benzoxazine-2-carboxamide]: the concentration for half-maximal inhibition (IC50) worked out at 29.8 µM against cytochrome P450 2D6 and 5 µM against cytochrome P450 3A4. In data set [1], this compound came in with a fraction unbound at 4 h of 0.016. The EC50 at mouse M1 (M1 PAM EC50, mouse M1 cell line) was 0.6 µM; on mouse M1 (M1 PAM pEC50, mouse M1 cell line), 0.562 µM. Further, the “M1 PAM efficacy, % ACh Max” value at mouse M1 (mouse M1 cell line) is 77 ± 4 % ACh Max. The “M1 agonism, % ACh Max” value at mouse M1 (mouse M1 cell line, compound alone) was 9 ± 1 % ACh Max.
